The list is not random: actives were taken first. Their share in the collection is about 7.2%.
tolC growth inh: growth inhibitors of E. coli tolC mutant, primary screen, strain BW25113 ΔtolC::kan, 384-well; OD615; growth inhibition, % at 10 µM (by protocol); hit rate 2.2% among 65,000; AID 573, 2007;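 active = growth inhibition at or above a cutoff equal to the mean over every tested compound plus 3 SD, cut at about 60% in these data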;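 also: growth measured after 20 h incubation at 37 °C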
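Signal: optical density read at 615 nm; Assay system: E. coli ΔtolC::kan strain BW25113; Times: 20 h incubation with compound, 37 °C; Dosing: 10 µM final, single dose.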
PostGolgi yeast: phenotypic screen on post-Golgi transport, primary screen; post-Golgi transport phenotypic cell assay; inhibition, % at 10 µM; hit rate 0.9% among 98,000; AID 739, 2007;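 also: yeast cells grown in 1536-well plates; yeast grown about 18 h at 30C before absorbance read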
PostGolgi ctrl: growth inhibition of yeast control strain, primary screen, counter-screen for post-Golgi transport modulator project | efflux-deficient yeast background strain, growth absorbance A615, 16 h | hit rate 5% among 98,000 | AID 738, 2007 | inhibition, % at 10 µM
PLAP act: PLAP enzyme activators, biochemical, luminescence, HTS | Alkaline phosphatase, placental type (Homo sapiens), P05187 | hit rate 1.2% among 96,000 | activation fold at 20 µM | purified PLAP enzyme, luminescent substrate read-out; stronger effect = higher value; in the data active = activation fold above about 2
Target sequence (P05187 whole entry, looked up): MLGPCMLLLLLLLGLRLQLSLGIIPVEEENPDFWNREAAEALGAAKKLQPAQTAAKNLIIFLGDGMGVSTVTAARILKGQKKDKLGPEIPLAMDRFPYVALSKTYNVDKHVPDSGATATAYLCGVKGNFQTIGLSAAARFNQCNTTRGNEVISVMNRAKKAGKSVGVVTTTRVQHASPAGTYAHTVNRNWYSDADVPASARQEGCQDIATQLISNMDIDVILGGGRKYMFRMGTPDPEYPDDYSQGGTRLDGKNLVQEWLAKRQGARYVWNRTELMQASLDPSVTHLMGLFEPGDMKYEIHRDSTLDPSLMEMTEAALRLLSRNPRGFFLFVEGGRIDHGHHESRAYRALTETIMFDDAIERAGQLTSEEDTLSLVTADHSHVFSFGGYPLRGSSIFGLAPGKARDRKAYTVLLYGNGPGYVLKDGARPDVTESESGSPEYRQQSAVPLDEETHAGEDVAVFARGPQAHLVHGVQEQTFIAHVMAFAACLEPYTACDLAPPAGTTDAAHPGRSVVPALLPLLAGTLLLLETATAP
E coli WT exp: growth inhibitors of wild-type E. coli, primary screen, strain BW25113, expanded library, OD600; growth inhibition, % at 100 µM; hit rate 0.15% among 98,000; OD600 absorbance;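 active = growth inhibition above about 50% at one test dose, limit read from the data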;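 also: growth measured after 20 h incubation at 37 °C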
Active calls of the source: *; . = no result shown. Rule as the data show it, unless noted: active = inhibition above about 30%; inactive = the rest.

SMILES | tolC growth inh | PostGolgi yeast | PostGolgi ctrl | PLAP act | E coli WT exp
Cn1c(SCc2nnc(-c3ccccc3Br)o2)nc2sc3c(c2c1=O)CCC3 | 23.7 | -8.6 | 45.1* | 1.5 | -14.0
COc1ccc(/C=C/c2ccncc2)c2ccccc12 | . | -1.4 | 43.2* | 1.2 | 8.0
C/C(=N/NS(=O)(=O)c1ccc(Br)cc1)c1ccc(NC(=O)c2ccc(C)o2)cc1 | . | 3.0 | 40.7* | 1.1 | -4.0
O=c1cc(CN2CCN(S(=O)(=O)c3ccc4c(c3)OCCO4)CC2)c2ccc(O)cc2o1 | . | 0.3 | 18.9 | 1.6 | -8.0
COc1ccccc1NC(=S)NNC(=O)c1ccc(O)cc1 | . | 8.7 | -4.3 | 2.4* | 1.0
O=C(Nc1cccn(Cc2c(Cl)cccc2Cl)c1=O)c1c(Cl)cccc1Cl | . | 5.6 | 92.9* | 1.1 | -13.0
C=CCN1C(=O)C(CC(=O)Nc2ccccc2)SC1=Nc1ccc(S(N)(=O)=O)cc1 (centres undefined) | . | 7.2 | -3.4 | 0.9 | -8.0
O=C(C1CCCN(S(=O)(=O)Cc2ccccc2)C1)N1CCC(Cc2ccccc2)CC1 (centres undefined) | . | 5.4 | 34.2* | 1.9 | -5.0
COc1ccccc1OCCn1c(CO)nc2ccccc21 | -10.6 | -15.4 | 4.1 | 1 | 1.0
O=S(=O)(CCSc1nc2ccccc2o1)c1nc2ccccc2s1 | 54.2 | 3.5 | 60.9* | 0.7 | -5.0
COc1ccc(S(=O)(=O)N2CCN(Cc3ccc4c(c3)OCO4)CC2)c2ccccc12 | 24.8 | -7.5 | 34.9* | 1.2 | -4.0
CCC(C)Nc1nc2c(c(=O)n(C)c(=O)n2C)n1Cc1ccc(Cl)cc1 (centres undefined) | 28.6 | . | . | . | .
CC(C)Nc1nc(Cl)nc(NNC(=O)C(C)Oc2ccccc2)n1 (centres undefined) | . | 4.6 | -7.8 | 2.2* | 9.0
Cc1nc(-c2cccc(NS(C)(=O)=O)c2)cs1 | . | -2.8 | 9.8 | 0.9 | -9.0
C=CCn1c(SCc2nc3ccccc3nc2C)nnc1-c1ccoc1C | 10.7 | -5.6 | 7.5 | 1.2 | -1.0
CN(C)S(=O)(=O)c1ccc(NC(=O)N2CCN(c3cccc(C(F)(F)F)c3)CC2)cc1 | . | 3.9 | -1.5 | 2.1* | 8.0
O=C(Nc1ccc(N2CCN(C(=O)c3ccco3)CC2)c(Cl)c1)c1c(F)c(F)c(F)c(F)c1F | 77.3* | 21.6 | 62.7* | 0.9 | -15.0
CCCCOc1ccc(/C=N/NC(=S)Nc2cc(C)ccc2C)cc1 | . | 1.4 | 5.2 | 1.2 | -20.0
Cc1ccc(S(=O)(=O)Cc2ccc(C(=O)N3CCN(c4cc(C)ccc4C)CC3)o2)cc1 | 38.7 | -2.4 | 36.8* | 0.9 | -17.0
CC1(C)CC(=O)c2sc(NC(=O)C3CC3)nc2C1 | -13.2 | 4.8 | 36.1* | 1 | -2.0
CSc1nnc(CSCc2ccc(Cl)cc2Cl)n1-c1ccccc1 | . | -1.7 | 50.6* | 1.3 | -6.0
Oc1ccc(Br)cc1-c1cc(-c2ccc(Cl)cc2)n[nH]1 | . | 10.9 | 4.5 | 1.3 | 0.0
CCN(CC)c1ccc2cc(-c3nnc(-c4ccncc4)o3)c(=O)oc2c1 | 6.7 | -0.6 | 51.0* | 0.8 | -7.0
c1csc(C2Nc3cccc4cccc(c34)N2)c1 | . | -10.2 | 31.7* | 0.8 | -6.0
Cc1cccc(N2CCN(C(=O)C3CCCN(S(=O)(=O)c4cccc5cccnc45)C3)CC2)c1C (centres undefined) | 14.5 | . | . | . | .
SMILES | tolC growth inh | PostGolgi yeast | PostGolgi ctrl | PLAP act | E coli WT exp
CC(=NCCCn1ccnc1)c1c(-c2ccccc2)[nH]n(-c2nc3ccccc3s2)c1=O | . | -4.6 | -0.8 | 2* | -2.0
CCOC(=O)Nc1ccc2c(c1)N(C(=O)N1CCN(C)CC1)c1ccccc1S2 | 64.9* | -1.9 | 8.5 | 1.2 | 5.0
COC(=O)c1sccc1NC(=O)c1ccc(OC)cc1 | 34.1 | 10.9 | 31.1* | 1 | -8.0
CCOC(=O)c1cc(CC)sc1NC(=O)C(c1ccccc1)c1ccccc1 | . | 13.5 | 8.0 | 1.1 | -9.0
COC(=O)c1ccc(-c2nc(O)c3cnccn23)cc1 | -8.7 | 2.6 | -0.9 | 0.8 | 6.0
O=C1N=C(N2CCOCC2)S/C1=C1\C(=O)N(Cc2ccccc2)c2ccccc21 | -17.3 | . | . | 1 | .
CCCC(C(=O)NC1CCCC1)N(CCCN1CCOCC1)C(=O)c1snc(C(N)=O)c1N (centres undefined) | -15.6 | 4.2 | 3.0 | 1.6 | 4.0
O=C(Nc1nc2ccccc2n1CCN1CCCC1)c1ccc(Cl)cc1 | 17.9 | 2.3 | -2.0 | 1.3 | 6.0
COC(=O)c1cccc(NC(=O)C2COc3ccccc3O2)c1C (centres undefined) | 8.6 | . | . | 0.9 | .
CCOC(=O)CSC1=C(C#N)C(c2ccccc2F)C(C(C)=O)=C(C)N1 (centres undefined) | 36.2 | -5.4 | 5.4 | 1 | 4.0
COC(=O)c1cccc(CSc2nnc(C)s2)c1 | -23.8 | 20.4 | 1.5 | 1 | 3.0
CN1CCN(CC(=O)N2CCn3c4c(c5cc(C6CCCCC6)ccc53)CCCC42)CC1 (centres undefined) | 100.0* | 53.2* | 86.5* | 1.8 | 8.0
COc1ccc(C(=O)NC(NC(=S)Nc2ccc(S(N)(=O)=O)cc2)C(Cl)(Cl)Cl)cc1 (centres undefined) | . | -2.5 | 15.5 | 1.3 | 16.0
CCC(C)NC(=O)C1CCN(S(=O)(=O)N2CCCC2)CC1 (centres undefined) | -19.1 | -10.1 | 31.1* | 0.8 | 3.0
CCNc1nc(N)c(C(=O)c2ccc(Cl)s2)s1 | 17.4 | 5.0 | 46.2* | 1 | -9.0
O=C1OCC(CO)(CO)N=C1NNc1ccc(Cl)c(Cl)c1 | . | 92.0* | 18.9 | 1.1 | 88.0*
CCCN(Cc1cc2ccc(C)cc2[nH]c1=O)C(=O)c1cccnc1 | -8.0 | 7.1 | 8.8 | 1 | 2.0
CC(c1ccc(F)cc1)n1c(-c2ccc3ccccc3n2)n[nH]c1=S (centres undefined) | . | -0.2 | 36.4* | 1.1 | 4.0
COC(=O)c1sccc1NC(=O)c1csc(C)c1 | 98.0* | 7.9 | 5.2 | 0.9 | 3.0
COC(=O)Nc1ccc(S(=O)(=O)N2CCC(Cc3ccccc3)CC2)cc1 | . | 3.2 | 35.0* | 1.4 | -3.0
Cn1c(NCc2ccco2)nc2c1c(=O)n(Cc1ccc(Cl)c(Cl)c1)c(=O)n2C | 16.7 | 14.6 | 49.1* | 1.4 | -2.0
O=C(O)c1ccccc1C(=O)Nc1nccs1 | . | -18.3 | 30.2* | 1 | -4.0
Cc1ccc(S(=O)(=O)Cc2ccc(C(=O)OCc3ccccc3)cc2)cc1 | . | -4.0 | 35.3* | 0.7 | -5.0
O=C(Nc1ccc(N2CCN(C(=O)c3ccco3)CC2)cc1)c1cccs1 | 15.2 | 1.9 | -0.8 | 0.9 | -4.0
Cc1sc2nc(C(C)C)nc(SCC(=O)NCc3ccco3)c2c1C | 30.3 | 4.2 | 39.9* | 1.4 | -5.0
Cc1ccccc1NC(=O)NCCN1C(=O)C2C3C=CC(C3)C2C1=O (centres undefined) | -9.7 | -1.3 | -3.7 | 1 | 4.0
Cc1ccc(/C=N/n2c(COc3ccccc3)n[nH]c2=S)s1 | . | 0.5 | 9.4 | 1 | 2.0

Bioassay records (PubChem)
